ChEMBL document CHEMBL4387710, “Fragment-Based Discovery of an Apolipoprotein E4 (apoE4) Stabilizer” (J Med Chem, 2019)
Values belong to the compound of their own block, whether it stands above or below them. Active and inactive are the calls of the source. No cut-off for these calls is given here.

Assays:
[1] = Binding affinity to N-terminal thrombin-recognition site-fused His6-tagged human apolipoprotein E4 N-terminal domain without leader sequence (1 to 164 residues) expressed in Escherichia coli BL21-(DE3)-T1R cells by 13C-HSQC NMR spectroscopy
[2] = species on record: Homo sapiens; assay: (§1) Binding affinity to human recombinant full-length N-terminal thrombin-recognition site-fused His6-tagged apolipoprotein E3 (1 to 299 residue) F257A/W246R/V269A/L279Q/V287E mutant expressed in Escherichia coli BL21-(DE3)-T1R cells assessed as change in melting temperature at 5 mM incubated for 15 mins by SYPRO orange dye-based thermal shift assay
Procedure, shortened: (§2)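 Thermal shift assay: compound added at 5 mM to full-length mutant apoE protein (apoE4 or apoE3). Stabilization is reported as the shift in melting temperature, in degrees.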

[3] = species on record: Homo sapiens; assay: Binding affinity to full-length human recombinant C-terminal FLAG/His-tagged apolipoprotein E4 expressed in HEK293-6E cells assessed as breakdown of DMPG liposomes at 500 uM after 30 mins by dynamic light scattering analysis; type: cell-based
Procedure, shortened: (§3)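 DMPG liposome breakdown assay: large DMPG liposomes incubated with apoE protein (N-terminal domain, or full-length wild-type from mammalian cells). Breakdown into smaller discoidal complexes is read as a fall in light-scattering intensity. Liposomes alone serve as control. Compound is tested as a dose series covering 15.6 to 500 μM.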

[4] = species on record: Homo sapiens; assay: Binding affinity to N-terminal thrombin-recognition site-fused His6-tagged human apolipoprotein E4 N-terminal domain without leader sequence (1 to 164 residues) expressed in Escherichia coli BL21-(DE3)-T1R cells assessed as breakdown of DMPG liposomes at 500 uM after 30 mins by dynamic light scattering analysis; procedure, shortened: as §3
[5] = Binding affinity to full-length human recombinant C-terminal FLAG/His-tagged apolipoprotein E4 expressed in HEK293-6E cells by surface plasmon resonance assay
[6] = Solubility of the compound in PBS by NMR method; type: physicochemical
[7] = Binding affinity to N-terminal thrombin-recognition site-fused His6-tagged human apolipoprotein E4 N-terminal domain without leader sequence (1 to 164 residues) expressed in Escherichia coli BL21-(DE3)-T1R cells by surface plasmon resonance analysis
[8] = Binding affinity to full-length human recombinant C-terminal FLAG/His-tagged apolipoprotein E3 expressed in HEK293-6E cells by surface plasmon resonance assay
[9] = species on record: Homo sapiens; assay: as §1, with “apolipoprotein E4” for “apolipoprotein E3”; procedure, shortened: as §2
[10] = tested on: Astrocyte; assay: Antineuroinflammatory activity in human induced pluripotent stem cell-derived astrocytes harboring apolipoprotein E4/4 assessed reduction in TNFalpha/IL-1beta/IFNgamma-stimulated IL-8 secretion preincubated for 1 hr followed by TNFalpha/IL-1beta/IFNgamma stimulation and measured after 24 hrs; type: functional, cell-based
[11] = species on record: Homo sapiens; assay: as §1, with “apolipoprotein E4” for “apolipoprotein E3”, “at 1” for “at 5”
[12] = tested on: Astrocyte; assay: Cytotoxicity against human induced pluripotent stem cell-derived astrocytes harboring apolipoprotein E4/4 assessed as effect on cell viability at 12.5 uM to 100 uM preincubated for 1 hr followed by TNFalpha/IL-1beta/IFNgamma stimulation and measured after 24 hrs by CellTiter-Glo luminescent cell viability assay; type: cell-based
[13] = tested on: Astrocyte; assay: Antineuroinflammatory activity in human induced pluripotent stem cell-derived astrocytes harboring apolipoprotein E4/4 assessed reduction in TNFalpha/IL-1beta/IFNgamma-stimulated IL-6 secretion preincubated for 1 hr followed by TNFalpha/IL-1beta/IFNgamma stimulation and measured after 24 hrs; type: functional, cell-based

SMILES: CCNS(=O)(=O)c1ccc(-c2cc(Cl)cc(C3(C(=N)N)CCC3)c2)cc1
Kd [1]: 20 µM

SMILES: CC(C)(O)c1ccc(-c2cc(Cl)cc(C3(C(=N)N)CCC3)c2)cc1
Kd [1]: 30 µM

solubility [6]: ≥ 500 µM
SMILES: N=C(N)C1(c2cccc(Cl)c2)CCC1
ΔTm [2]: 0.5 °C
Activity [3]: Active
Kd [1]: 900 µM
Activity [4]: Active
Kd [5]: 233 µM
Kd [7]: 205 µM
Kd [8]: 890 µM
ΔTm [9]: 4 °C

SMILES: N=C(N)C1(c2cc(Cl)cc(-c3ccc(CN)cc3)c2)CCC1
Kd [1]: < 5 µM

SMILES: CC(=O)NCc1ccc(-c2cc(Cl)cc(C3(C(=N)N)CCC3)c2)cc1
Kd [1]: 20 µM

SMILES: N=C(N)C1(c2cc(Cl)cc(-c3ccc(CO)c(Cl)c3)c2)CCC1
Kd [1]: 8 µM

SMILES: N=C(N)C1(c2cc(Cl)cc(-c3ccccc3)c2)CCC1
Kd [1]: 230 µM

SMILES: CN(C)CCNC(=O)c1ccc(-c2cc(Cl)cc(C3(C(=N)N)CCC3)c2)cc1
Kd [1]: < 5 µM
Activity [10]: Dose-dependent effect
ΔTm [11]: 4 °C
Activity [12]: Non-Toxic
Activity [13]: Dose-dependent effect
